ChEMBL document CHEMBL2169742, “Design, synthesis, and biological evaluation of novel transrepression-selective liver X receptor (LXR) ligands with 5,11-dihydro-5-methyl-11-methylene-6H-dibenz[b,e]azepin-6-one skeleton” (J Med Chem, 2012)
The source made the active and inactive calls. No cut-off for these calls is given here.

Tests used:
[1] = target: T1, Peroxisome proliferator-activated receptor gamma (Homo sapiens) (UniProt P37231); test: Antagonist activity at human Gal4-fused PPARgamma assessed as inhibition of ciglitazone-induced luciferase activity at 0.1 to 10 uM by reporter gene assay; type: functional
T1 sequence (whole entry): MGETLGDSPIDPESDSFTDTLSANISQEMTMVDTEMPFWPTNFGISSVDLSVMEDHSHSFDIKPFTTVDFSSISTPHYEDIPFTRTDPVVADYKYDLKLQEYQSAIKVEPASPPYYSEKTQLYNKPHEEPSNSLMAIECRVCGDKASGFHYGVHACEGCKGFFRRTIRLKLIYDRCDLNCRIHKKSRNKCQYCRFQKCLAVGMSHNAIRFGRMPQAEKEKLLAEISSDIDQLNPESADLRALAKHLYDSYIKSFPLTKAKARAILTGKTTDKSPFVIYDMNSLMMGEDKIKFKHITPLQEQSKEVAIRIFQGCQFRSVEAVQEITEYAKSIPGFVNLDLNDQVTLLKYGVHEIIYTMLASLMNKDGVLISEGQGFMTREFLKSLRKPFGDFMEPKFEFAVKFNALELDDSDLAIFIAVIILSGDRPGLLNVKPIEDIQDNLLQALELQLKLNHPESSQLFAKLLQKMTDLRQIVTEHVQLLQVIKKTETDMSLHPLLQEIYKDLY

[2] = target: T2, Oxysterols receptor LXR-alpha (Homo sapiens, UniProt Q13133); test: Transactivational agonist activity at human LXRalpha transfected in HEK293 cells coexpressing CMX-Gal4N-SRC1 assessed as SRC1 recruitment at 10 uM after 16 hrs by mammalian two-hybrid assay; type: cell-based; details: hek293, 16 h
T2 sequence (Q13133 whole entry): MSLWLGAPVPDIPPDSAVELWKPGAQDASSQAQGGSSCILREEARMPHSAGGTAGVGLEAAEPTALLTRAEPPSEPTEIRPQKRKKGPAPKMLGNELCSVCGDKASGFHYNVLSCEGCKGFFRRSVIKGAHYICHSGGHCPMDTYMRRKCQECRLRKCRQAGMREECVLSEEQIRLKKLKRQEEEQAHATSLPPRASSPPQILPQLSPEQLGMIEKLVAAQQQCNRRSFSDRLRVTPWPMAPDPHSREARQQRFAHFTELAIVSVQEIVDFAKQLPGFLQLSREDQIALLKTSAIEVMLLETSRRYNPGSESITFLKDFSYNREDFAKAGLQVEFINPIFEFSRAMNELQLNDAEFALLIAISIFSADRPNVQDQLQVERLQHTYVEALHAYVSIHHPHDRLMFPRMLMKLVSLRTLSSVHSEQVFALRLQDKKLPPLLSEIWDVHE
Procedure, shortened: (§1)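 Mammalian two-hybrid in HEK293 cells by calcium phosphate cotransfection: CMX-VP16N-hLXRα, Gal4N-fused SRC1, DRIP205, NCoR or SMRT (15 ng), tk-MH100×4-luc (50 ng) and CMX-β-gal (10 ng). Compound or DMSO added 8 h after transfection for 16 h. Luciferase was normalized to β-galactosidase, in triplicate.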

[3] = Transrepressional activity at LXR in C57BL/6J mouse peritoneal macrophages assessed as inhibition of LPS-induced IL-1beta mRNA expression at 10 uM incubated for 6 hr prior to LPS-challenge measured after 18 hrs by RT-PCR analysis
Procedure, shortened: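 Thioglycollate-elicited peritoneal macrophages (wild-type C57BL/6J or LXRα-null, 8–10 weeks) were plated at 4 × 10⁶/well and pretreated with compound 6 h before LPS 100 ng/mL. Cells were harvested after 18 h. il-6 and il-1β mRNA were measured by real-time quantitative PCR, normalized to GAPDH.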

[4] = target: T3, Oxysterols receptor LXR-beta (Homo sapiens, UniProt P55055); test: Transactivational antagonist activity at human LXRbeta transfected in HEK293 cells expressing CMX-Gal4N assessed as inhibition of T1317-induced luciferase activity after 16 hrs by reporter gene assay; type: functional, cell-based
T3 sequence (P55055 whole entry): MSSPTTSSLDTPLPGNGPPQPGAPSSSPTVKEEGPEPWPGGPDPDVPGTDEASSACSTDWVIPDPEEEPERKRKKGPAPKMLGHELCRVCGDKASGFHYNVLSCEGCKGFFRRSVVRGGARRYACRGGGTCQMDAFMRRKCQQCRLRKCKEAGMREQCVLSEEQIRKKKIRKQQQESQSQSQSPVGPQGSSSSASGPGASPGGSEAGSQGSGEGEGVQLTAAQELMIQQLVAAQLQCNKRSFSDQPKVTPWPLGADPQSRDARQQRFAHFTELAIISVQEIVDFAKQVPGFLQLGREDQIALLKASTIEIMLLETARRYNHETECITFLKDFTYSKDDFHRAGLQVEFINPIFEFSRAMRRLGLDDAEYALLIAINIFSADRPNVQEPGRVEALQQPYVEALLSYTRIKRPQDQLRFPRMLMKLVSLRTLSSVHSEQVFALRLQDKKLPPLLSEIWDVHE

[5] = target: T4, Bile acid receptor (Homo sapiens) (UniProt Q96RI1); test: Antagonist activity at human Gal4-fused FXR assessed as inhibition of chenodeoxycholic acid-induced luciferase activity at 0.03 to 10 uM by reporter gene assay; type: functional
T4 sequence (whole entry): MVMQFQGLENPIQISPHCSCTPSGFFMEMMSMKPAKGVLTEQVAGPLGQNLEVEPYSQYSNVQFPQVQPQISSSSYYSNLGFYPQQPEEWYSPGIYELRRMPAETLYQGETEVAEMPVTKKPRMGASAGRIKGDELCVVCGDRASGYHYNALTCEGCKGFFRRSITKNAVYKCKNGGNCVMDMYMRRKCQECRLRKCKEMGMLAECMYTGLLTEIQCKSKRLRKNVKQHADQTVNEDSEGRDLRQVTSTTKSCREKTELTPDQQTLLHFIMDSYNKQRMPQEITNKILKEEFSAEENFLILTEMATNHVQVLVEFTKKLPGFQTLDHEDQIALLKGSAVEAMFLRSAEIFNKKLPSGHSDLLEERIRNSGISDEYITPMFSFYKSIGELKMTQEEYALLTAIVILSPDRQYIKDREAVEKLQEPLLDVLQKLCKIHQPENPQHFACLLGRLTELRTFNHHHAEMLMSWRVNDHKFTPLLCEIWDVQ

[6] = target: T2, Oxysterols receptor LXR-alpha; test: Transactivational agonist activity at human LXRalpha transfected in HEK293 cells coexpressing CMX-Gal4N-DRIP205 assessed as DRIP205 recruitment at 10 uM after 16 hrs by mammalian two-hybrid assay; type: cell-based; details: hek293, 16 h; procedure, shortened: as §1

- inhibition [1]: inactive
- inhibition [3]: Active
- IC50 [4]: > 30 µM
- inhibition [5]: inactive
Structure (SMILES): C=C1c2ccccc2C(=O)N(C)c2ccc(CC)cc21
- Activity [2]: Non-toxic
- Activity [6]: Non-toxic
